E coli WT exp – blocks growth of wild type E. coli BW25113; OD600 absorbance; growth inhibition, % at 100 µM; 98,000 compounds, 0.15% hits; AID 710;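 active = growth inhibition above about 50% at one test dose, limit read from the data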;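 note: growth measured after 20 h incubation at 37 °C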
Cdc25B inh – human M-phase inducer phosphatase 2 inhibition; P30305; recombinant Cdc25B, OMFP fluorescence Ex485/Em525; inhibition, %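 (compounds tested at 10 µM final in the well)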; 65,000 compounds, 0.1% hits; AID 368; in the data active = inhibition above about 50%
Target sequence (P30305 whole entry, looked up): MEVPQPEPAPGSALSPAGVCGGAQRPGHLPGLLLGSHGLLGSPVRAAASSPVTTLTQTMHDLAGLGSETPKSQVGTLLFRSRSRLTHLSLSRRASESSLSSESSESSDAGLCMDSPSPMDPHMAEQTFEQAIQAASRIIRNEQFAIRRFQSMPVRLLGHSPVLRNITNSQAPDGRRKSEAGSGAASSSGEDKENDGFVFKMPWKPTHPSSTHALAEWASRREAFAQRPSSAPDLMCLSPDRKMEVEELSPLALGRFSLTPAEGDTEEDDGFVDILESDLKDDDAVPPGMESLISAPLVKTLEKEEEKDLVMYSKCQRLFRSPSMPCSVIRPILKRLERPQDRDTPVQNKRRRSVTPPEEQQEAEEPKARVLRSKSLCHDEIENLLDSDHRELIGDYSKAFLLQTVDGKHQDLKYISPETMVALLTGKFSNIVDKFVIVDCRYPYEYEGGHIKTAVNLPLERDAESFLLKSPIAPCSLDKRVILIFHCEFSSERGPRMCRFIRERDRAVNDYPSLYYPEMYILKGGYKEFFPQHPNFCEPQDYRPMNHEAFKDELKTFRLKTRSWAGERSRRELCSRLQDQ
DUSP1 inh – human dual specificity phosphatase 1 inhibition. inhibition, %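 (compounds tested at a single concentration somewhere between 10 and 100 µM)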. 65,000 compounds, 0.15% hits. recombinant MKP-1, OMFP hydrolysis fluorescence;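 active = inhibition above about 50%, limit read from the data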;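 note: 0% = DMSO max control wells and 100% = wells with enzyme stopped by NaOH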
MMP13 inh – MMP13 (human) collagenase inhibition; MMP-13 fTHP FRET cleavage, Mca fluorescence; P45452; 65,000 compounds, 0.07% hits; AID 570; inhibition, % at 4 µM;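 active = inhibition above the mean of compound-free control plate wells plus 3 SD, cut at about 14% in these data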;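 note: 0% = DMSO wells and 100% = wells with reference MMP-13 inhibitor after basal subtraction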
HePTP inhibitor – human HePTP phosphatase inhibition | P35236 | recombinant HePTP phosphatase activity, OD absorbance | inhibition, % at 20 µM | 110,000 compounds, 0.64% hits; in the data active = inhibition above about 50%;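 note: plate controls were vehicle for no effect and reference inhibitor for full effect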
Ecoli tolC – E. coli tolC mutant growth inhibition; E. coli BW25113 tolC mutant growth, OD615; growth inhibition, % at 10 µM (by protocol); 65,000 compounds, 2.2% hits; AID 573;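 active = growth inhibition at or above a cutoff equal to the mean over every tested compound plus 3 SD, cut at about 60% in these data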;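 note: growth measured after 20 h incubation at 37 °C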
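test system = E. coli BW25113 ΔtolC::kan bacteria | medium = LB with kanamycin 50 µg/mL | signal = OD at 615 nm | schedule = 37 °C, 20 h exposure | evaluation = % inhibition of E. coli growth | compound dosing = one dose of 10 µM final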
Starred values were filed as active, the others as inactive; · = no result given. Shown is part of a subset that was picked to be rich in hits.

SMILES	E coli WT exp	Cdc25B inh	DUSP1 inh	MMP13 inh	HePTP inhibitor	Ecoli tolC
CCCOC(=O)c1ccc(Oc2cn[nH]c2-c2ccc(OC)cc2O)cc1	-2.0	-4.4	-16.8	-2.2	3.5	95.1*
CCN1C(=O)CSC1=NC1C2CC3CC(C2)CC1C3 (centres undefined)	7.0	-0.8	7.6	·	0.0	88.0*
Cc1cc(C)cc(CC2CC(=O)N(c3cc(C)on3)C2=O)c1 (centres undefined)	8.0	-29.6	0.9	-0.8	0.1	0.6
CC1CCC(C(C)C)C(OC(=O)COC(=O)c2ccc(=O)[nH]c2)C1 (centres undefined)	2.0	-4.3	11.8	-0.3	2.3	62.7*
CCOC(=O)c1ccc(-n2[nH]c(-c3ccccc3)cc2=O)cc1	11.0	3.3	34.1	-2.8	15.5	62.0*
CC(C)n1c(C(=O)OCC(=O)NCc2ccc3c(c2)OCO3)cc2occc21	4.0	-7.0	3.2	11.8	-0.1	63.8*
COc1cccc(N2CC(C(=O)Nc3ccc(C(=O)OC(C)C)cc3)CC2=O)c1 (centres undefined)	-8.0	-5.3	17.2	-0.1	9.4	61.7*
CCCCC1CCC(C(=O)NNC(N)=O)CC1 (centres undefined)	·	·	·	·	4.6	·
N#CCSc1nc2c(c(C3CC=CCC3)c1C#N)CCC2 (centres undefined)	-9.0	5.8	-9.7	3.5	0.1	67.3*
CC(C)c1ccc(OCc2ccc(C(=O)N3CCN(c4ccccn4)CC3)cc2)cc1	-15.0	-3.9	36.0	4.9	0.6	85.9*
CCOC(=O)C(C)Oc1ccc2c(C)c(CC)c(=O)oc2c1 (centres undefined)	·	·	·	·	1.9	·
O=S(=O)(Nc1nc2ccccc2nc1NCc1ccco1)c1ccccc1	1.0	-5.0	-2.9	-4.1	2.8	71.1*
Clc1ccccc1OCc1nnc(-c2ccccc2Br)o1	-2.0	-8.9	19.7	6.1	-5.4	72.5*
COC(=O)c1sccc1NC(=O)c1ccc(Cl)s1	-9.0	-4.2	-1.1	-1.5	12.2	72.4*
CCc1nnc(NC(=O)c2cccc(C(=O)Nc3nnc(CC)s3)n2)s1	·	4.6	2.2	0.8	7.3	94.0*
COc1ccc(Cl)cc1N1CCN(CCNC(=O)Nc2ccccc2C)CC1	5.0	-5.1	-9.7	2.6	12.7	62.8*
O=C1CC(NCc2ccco2)C(=O)N1CCc1ccccc1 (centres undefined)	-3.0	52.7*	-6.2	-3.0	6.6	-5.2
NC(=O)c1ccc(NC(=O)/C=C/c2ccccc2)cc1	·	·	·	·	-16.5	·
CCCOc1cccc(C(=O)Nc2scc(-c3ccc(C)cc3)c2C(=O)OC)c1	·	·	·	·	6.1	·
Cc1ccc(-c2csc3nnc(SCC(=O)Nc4nsc(-c5ccccc5)n4)n23)cc1	-9.0	-6.8	6.5	6.3	-11.6	29.7
CCn1c2ccccc2c2nnc(SCc3ccccc3)nc21	-13.0	-9.3	-8.7	-2.4	2.8	73.0*
COC(=O)c1sc(NC(=O)c2sc3cc(C)ccc3c2Cl)c(C#N)c1C	·	·	·	·	102.7*	·
S=C1SCN(Cc2ccccn2)CN1Cc1ccco1	71.0*	-13.3	30.6	3.3	-4.2	21.1
CC(=O)N1c2ccccc2NC2=C(C(=O)CC(C)(C)C2)C1c1cccc([N+](=O)[O-])c1 (centres undefined)	·	·	·	·	-0.9	·
CCOC(=O)c1[nH]c(C)c(C(=O)Nc2cc(OC)ccc2OC)c1C	-2.0	0.2	1.1	0.8	-16.0	-2.2
SMILES	E coli WT exp	Cdc25B inh	DUSP1 inh	MMP13 inh	HePTP inhibitor	Ecoli tolC
S=C1NC(=S)/C(=C\c2ccc(-c3ccc(Br)cc3)o2)S1	·	·	·	·	92.8*	·
C/C(=N\Nc1nc(C)cc(=O)[nH]1)c1ccc(C)cc1	·	·	·	·	-1.1	·
CC(=O)NC1=NC(=O)/C(=C\c2ccc(I)o2)S1	·	·	·	·	101.9*	·
O=S(=O)(Nc1nc2ccccc2s1)c1ccc(Br)s1	11.0	-9.6	35.3	1.0	2.2	75.6*
CCCOc1ccc(C(=O)NNC(=S)NC(C)=O)cc1	88.0*	·	·	·	·	·
COC(=O)c1c(C)[nH]c(/C=C2\C(=O)C=Cc3ccccc32)c1O	·	·	·	·	5.8	·
CCOc1cc(C=O)ccc1OC(C)C	·	·	·	·	3.8	·
NC1=NC(=O)/C(=C\c2ccc(-c3ccc(F)cc3)o2)S1	·	·	·	·	-10.3	·
CCOC(=O)C(=CNc1ccc([N+](=O)[O-])cc1)C(=O)OCC	·	·	·	·	8.7	·
O=C(O)CCCCCN1C(=O)C(O)=C(C(=O)/C=C/c2ccccc2)C1c1ccc([N+](=O)[O-])cc1 (centres undefined)	·	·	·	·	-9.2	·
CCOC(=O)c1cccc(NC(=O)c2ccc(OC)c(OC)c2)c1	·	·	·	·	-4.0	·
COc1ccc(N2C(=O)CC(SC(=N)N3N=C(c4ccc(C)cc4)CC3c3ccc(Br)cc3)C2=O)cc1 (centres undefined)	·	·	·	·	-5.1	·
N#Cc1cccc(NC(=O)N2CCC(c3nc4c(nnn4Cc4cccc(Cl)c4)c(=O)[nH]3)CC2)c1	-10.0	-8.0	-10.0	1.1	-2.2	-8.8
Cc1ccccc1C(=O)N=Nc1c(O)n(CN(C)C)c2ccc(Br)cc12	·	·	·	·	24.3	·
C=CCN1C(=O)/C(=C\c2ccc(-c3cccc(C(=O)O)c3)o2)C(=O)NC1=S	·	·	·	·	95.7*	·
O=C(Nc1cc(C(=O)Nc2ccc(Cl)cc2)cc(C(=O)Nc2ccc(Cl)cc2)c1)c1ccc([N+](=O)[O-])cc1	·	·	·	·	3.3	·
Cc1cccc(NC(=O)c2ccc(-c3ccc(C)c(Cl)c3)o2)c1	·	·	·	·	3.2	·
O=C(c1ccc(Cl)c(Cl)c1)N(Cc1ccco1)c1ccc(O)cc1	3.0	-5.1	-7.2	4.0	-3.4	100.0*
COc1cc(C=C2C(=O)NC(=S)NC2=O)ccc1OCc1ccc(C(=O)O)cc1	·	·	·	·	-15.6	·
COC(=O)C1=C(C)N=c2s/c(=C\c3ccccc3Cl)c(=O)n2C1c1cccs1 (centres undefined)	·	·	·	·	-4.8	·
COc1cc(/C=C2\SC(=S)N(c3ccc(F)cc3)C2=O)cc(OC)c1OC	·	·	·	·	2.8	·
CC(C)OC(=O)c1c(-c2ccccc2Cl)csc1N	·	·	·	·	7.8	·
O=C(NCC1(c2ccccc2)CCCC1)c1cc2ccccc2o1	·	·	·	·	-7.0	·
COc1ccc(OC)c(N2C(=O)CC(Cc3cc(C)cc(C)c3)C2=O)c1 (centres undefined)	·	·	·	·	97.2*	·
O=C1NC(=O)C(=Cc2ccc(Cl)c([N+](=O)[O-])c2)C(=O)N1	·	·	·	·	95.5*	·
SMILES	E coli WT exp	Cdc25B inh	DUSP1 inh	MMP13 inh	HePTP inhibitor	Ecoli tolC
NC(N)=N/N=C/c1ccc(OCc2ccccc2)cc1	99.0*	·	·	·	·	·
CC(=O)c1ccc(NC(=O)Nc2cccc(Cl)c2)cc1	52.0*	·	·	·	·	·
Cc1ccc(-c2noc(CCc3ccccc3)n2)cc1	·	·	·	·	13.0	·
Cc1nc2c(C(=O)NCc3ccco3)cnn2c(C)c1Cc1ccc(F)cc1Cl	-1.0	-16.8	16.3	-33.4	4.0	13.7
Cc1ccccc1Cn1nc(C)c(NC(=O)c2noc3c2CCc2ccccc2-3)c1C	-17.0	-4.9	3.0	4.7	11.1	67.6*
O=C(Nc1ccccc1)Nc1cccc(Cl)c1	29.0	·	·	·	·	·
Cc1ccccc1OCCSc1ncnc2nc[nH]c12	·	·	·	·	9.8	·
CCOc1ccccc1NC(=O)c1ccc(Cl)c(Cl)c1	·	·	·	·	1.5	·
COc1ccc(Cl)cc1C(=O)Nc1cccc(C)c1C	·	·	·	·	2.5	·
Cc1ccc2ccc(C(Nc3ccccn3)c3ccccc3)c(O)c2n1 (centres undefined)	9.0	·	·	·	·	·
Cc1cc(N2C(=O)NC(=O)/C(=C\c3ccc([N+](=O)[O-])o3)C2=O)ccc1Br	·	·	·	·	104.4*	·
Cc1[nH]nc(-c2ccc(OCc3cnn(-c4ccccc4)c3)cc2O)c1Oc1ccc(F)cc1	-15.0	·	·	·	·	·
COc1ccc(NC(=O)NC(C)c2cccc3ccccc23)cc1OC (centres undefined)	·	·	·	·	4.2	·

Screening data as filed in PubChem BioAssay.
